Measurements published in ChEMBL document CHEMBL1122742, “Cardiotonic agents. 1. 4,5-Dihydro-6-[4-(1H-imidazol-1-yl)phenyl]-3 (2H)-pyridazinones: novel positive inotropic agents for the treatment of congestive heart failure” (J Med Chem, 1984).
“And” between values parts separate entries of the source, which are not always exact repeats. Identical values can stand only once.

Experiments:
Canis familiaris [1] = experiment: Positive inotropic activity in anesthetized dogs; format: functional; conditions: Canis lupus familiaris
How it was run: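 Anesthetized dogs received increasing intravenous half-log doses across 0.001–1.0 mg/kg. dP/dtmax was recorded while heart rate and aortic pressure were monitored. ED50 was taken from the linear part of each animal's dose–response curve by least squares, then averaged as mean and SEM.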

Canis familiaris [2] = experiment: Positive inotropic effect (reduced mean aortic blood pressure) in anesthetized dogs at 0.001-1.0 mg/kg intravenous administration, range 0.7-22.4; format: functional, Canis lupus familiaris, Artery
How it was run: (§1)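 Anesthetized dogs were given increasing intravenous half-log doses within 0.001–1.0 mg/kg. Heart rate, aortic blood pressure and dP/dtmax were recorded simultaneously. Changes are expressed as percent of control, with mean ± error at each dose.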

Canis familiaris [3] = experiment: Positive inotropic effect (increased myocardial contractility) in chronically instrumented conscious dogs at 1.0 mg/kg oral administration for 6 hours; format: functional, Canis lupus familiaris
Canis familiaris [4] = experiment: Positive inotropic effect (increase in heart rate) in chronically instrumented conscious dogs at 1.0 mg/kg oral administration for 6 hours; format: functional, Canis lupus familiaris
Canis familiaris [5] = experiment: Positive inotropic effect (increased myocardial contractility) in anesthetized dogs at 0.01-1.0 mg/kg intravenous administration, range 10.2-146.7
Bos taurus = species on record: Bos taurus; experiment: Percent inhibition of crude bovine cardiac phosphodiesterase at 190 uM
Canis familiaris [6] = experiment: Positive inotropic effect (increase in heart rate) in anesthetized dogs at 0.001-1.0 mg/kg intravenous administration, range is 1.2-33.8; format: functional, Canis lupus familiaris; how it was run: as §1
Canis familiaris [7] = experiment: Positive inotropic effect (increase in heart rate) in anesthetized dogs at 0.001-1.0 mg/kg intravenous administration, range is 2.5-43.8; format: functional, Canis lupus familiaris; how it was run: as §1
Canis familiaris [8] = experiment: Positive inotropic effect (increase in heart rate) in chronically instrumented conscious dogs at 0.1 mg/kg oral administration for 6 hours
Canis familiaris [9] = experiment: Positive inotropic effect (increased myocardial contractility) in anesthetized dogs at 0.001-0.10 mg/kg intravenous administration, range 10.5-148.5
Canis familiaris [10] = experiment: Positive inotropic effect (reduced mean aortic blood pressure) in anesthetized dogs at 0.001-1.0 mg/kg intravenous administration; format: functional, Canis lupus familiaris, Artery; how it was run: as §1
Canis familiaris [11] = experiment: Positive inotropic effect (increased myocardial contractility) in chronically instrumented conscious dogs at 0.1 mg/kg oral administration for 6 hours

CSc1ccc(C(=O)c2[nH]c(=O)[nH]c2C)cc1 [ENOXIMONE]
ED50 (Canis familiaris [1]): 0.283 mg/kg

Nc1cc(-c2ccncc2)c[nH]c1=O [INAMRINONE]
ED50 (Canis familiaris [1]): 0.389 mg/kg

O=C1CCC(c2ccc(-n3ccnc3)cc2)=NN1 [IMAZODAN]
Blood pressure (Canis familiaris [2]): 0.7
dP/dt max (Canis familiaris [3]): 42.6
Heart rate (Canis familiaris [4]): 48.1
dP/dt max (Canis familiaris [5]): 10.2
inhibition (Bos taurus): 50%
Heart rate (Canis familiaris [6]): 0
ED50 (Canis familiaris [1]): 0.045 mg/kg

CC1CC(O)=NN=C1c1ccc(-n2ccnc2)cc1 (configuration not stated) [CI-930]
Heart rate (Canis familiaris [7]): 2.5
Heart rate (Canis familiaris [8]): 41.6
dP/dt max (Canis familiaris [9]): 10.5
Blood pressure (Canis familiaris [10]): 19 and 7.4
dP/dt max (Canis familiaris [11]): 50.2
ED50 (Canis familiaris [1]): 0.013 mg/kg

COc1cc([S+](C)[O-])ccc1-c1nc2cccnc2[nH]1 (configuration not stated) [SULMAZOLE]
ED50 (Canis familiaris [1]): 0.435 mg/kg

Cc1[nH]c(=O)c(C#N)cc1-c1ccncc1 [MILRINONE]
ED50 (Canis familiaris [1]): 0.037 mg/kg
